ChEMBL document CHEMBL1641440, “Virtual screening based identification of novel small-molecule inhibitors targeted to the HIV-1 capsid” (Bioorg Med Chem, 2011)
Active and inactive are the calls of the source. The rule behind the calls is not given here.

Columns and labels:
MT2 = experiment: Cytotoxicity against human MT2 cells after 4 days by XTT assay; type: cell-based; conditions: mt2, 96 h
Method in brief: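 XTT assay run in parallel with the MT-2 antiviral assay, with medium in place of virus. Graded compound added to an equal volume of MT-2 cells (1 × 10^5 cells/mL), 37 °C for 4 days. Formazan read at 450 nm (reference 620 nm) 4 h after XTT addition; CC50 = concentration giving 50% cytotoxicity.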

[1] = tested on: Human immunodeficiency virus 1; experiment: Antiviral activity against HIV1 3B infected in human MT2 cells assessed as inhibition of viral p24 antigen production after 4 days by ELISA; type: functional, organism-based; conditions: Human immunodeficiency virus 1, 3B, MT2, 96 h
Method in brief: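 MT-2 cells (1 × 10^4) infected with HIV-1 IIIB at 100 TCID50 (0.01 MOI) in RPMI 1640/10% FBS with graded inhibitor concentrations overnight; medium then replaced with fresh medium containing freshly prepared compound. On day 4 supernatant mixed 1:1 with 5% Triton X-100 and p24 measured by ELISA; IC50 = concentration giving 50% reduction in p24 production. Mean ± SD.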

[2] = tested on: Human immunodeficiency virus 1; conditions: 3B, MT2, 1 ug/mL
[3] = tested on: Human immunodeficiency virus 1; experiment: Antiviral activity against primary HIV1 isolate 92UG024 infected in human PBMC assessed as inhibition of viral p24 antigen production after 7 days by ELISA; conditions: Human immunodeficiency virus 1, isolate 92UG024, 168 h
[4] = tested on: Human immunodeficiency virus 1; experiment: Antiviral activity against protease-resistant HIV1 RF/L-323-12-3 infected in human MT2 cells assessed as inhibition of viral p24 antigen production after 4 days by ELISA; type: functional, organism-based; conditions: Human immunodeficiency virus 1, RF/L-323-12-3, MT2, 96 h
Method in brief: (§1)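 MT-2 cells (1 × 10^4) were infected at 100 TCID50 (0.01 MOI) in RPMI 1640 with 10% FBS, with or without graded inhibitor concentrations, overnight. Medium was then replaced with fresh inhibitor-containing medium. On day 4, supernatant was mixed 1:1 with 5% Triton X-100 and p24 was measured by ELISA. IC50 is the concentration giving 50% reduction in p24.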

[5] = tested on: Human immunodeficiency virus 1; experiment: Antiviral activity against primary HIV1 isolate 94UG103 infected in human PBMC assessed as inhibition of viral p24 antigen production after 7 days by ELISA; conditions: Human immunodeficiency virus 1, isolate 94UG103, 168 h
[6] = tested on: Human immunodeficiency virus 1; experiment: Antiviral activity against azidothymidine-resistant HIV1 SF2 infected in human MT2 cells assessed as inhibition of viral p24 antigen production after 4 days by ELISA; type: functional, organism-based; conditions: Human immunodeficiency virus 1, MT2, 96 h; method in brief: as §1
[7] = tested on: Human immunodeficiency virus 1; experiment: Antiviral activity against primary HIV1 isolate RU570 infected in human PBMC assessed as inhibition of viral p24 antigen production after 7 days by ELISA; conditions: Human immunodeficiency virus 1, isolate RU570, 168 h
[8] = tested on: Human immunodeficiency virus 1; experiment: Antiviral activity against primary HIV1 isolate 93IN101 infected in human PBMC assessed as inhibition of viral p24 antigen production after 7 days by ELISA; conditions: Human immunodeficiency virus 1, isolate 93IN101, 168 h
[9] = tested on: Human immunodeficiency virus 1; experiment: Antiviral activity against primary HIV1 isolate 92US657 infected in human PBMC assessed as inhibition of viral p24 antigen production after 7 days by ELISA; conditions: Human immunodeficiency virus 1, isolate 92US657, 168 h
[10] = tested on: Human immunodeficiency virus 1; experiment: Antiviral activity against HIV1 BaL infected in human PBMC assessed as inhibition of viral p24 antigen production after 4 days by ELISA; type: functional, organism-based; conditions: Human immunodeficiency virus 1, BaL, 96 h
[11] = tested on: Human immunodeficiency virus 1; experiment: Antiviral activity against HIV1 89.6 infected in human PBMC assessed as inhibition of viral p24 antigen production after 4 days by ELISA; type: functional, organism-based; conditions: Human immunodeficiency virus 1, 89.6, 96 h
[12] = tested on: Human immunodeficiency virus 1; experiment: Antiviral activity against HIV1 3B infected in human MT2 cells assessed as inhibition of viral p24 antigen production at 5 uM after 4 days by ELISA; type: functional, organism-based
[13] = tested on: Human immunodeficiency virus 1; experiment: Antiviral activity against HIV1 SF2 infected in human MT2 cells assessed as inhibition of viral p24 antigen production after 4 days by ELISA; type: functional, organism-based; conditions: Human immunodeficiency virus 1, SF2, MT2, 96 h; method in brief: as §1
[14] = tested on: Human immunodeficiency virus 1; experiment: Antiviral activity against primary HIV1 isolate 93BR020 infected in human PBMC assessed as inhibition of viral p24 antigen production after 7 days by ELISA; conditions: Human immunodeficiency virus 1, isolate 93BR020, 168 h
[15] = tested on: Human immunodeficiency virus 1; experiment: Antiviral activity against HIV1 MN infected in human MT2 cells assessed as inhibition of viral p24 antigen production after 4 days by ELISA; type: functional, organism-based; conditions: Human immunodeficiency virus 1, MN, MT2, 96 h; method in brief: as §1
[16] = tested on: Human immunodeficiency virus 1; experiment: Antiviral activity against HIV1 RF infected in human MT2 cells assessed as inhibition of viral p24 antigen production after 4 days by ELISA; type: functional, organism-based; conditions: Human immunodeficiency virus 1, RF, MT2, 96 h; method in brief: as §1
[17] = tested on: Human immunodeficiency virus 1; experiment: Antiviral activity against primary HIV1 isolate BCF02 infected in human PBMC assessed as inhibition of viral p24 antigen production after 7 days by ELISA; conditions: Human immunodeficiency virus 1, isolate BCF02, 168 h
[18] = target: Structural capsid protein (Human immunodeficiency virus 1) (UniProt Q76129); experiment: Binding affinity to HIV1 capsid protein assessed as decrease in formation of mature-like particles after 30 mins by electron microscopy
Method in brief: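 Purified CA at 50 μM in Na2HPO4 buffer pH 8.0, without RNA, was incubated with inhibitor at 0.5 to 5 molar equivalents for 30 min at 4 °C. It was then dialysed overnight at 4 °C in the same buffer plus 100 mM NaCl. Samples were spotted on poly-L-lysine-treated grids, negatively stained with uranyl acetate and imaged by EM at 80 kV for tube-shaped particles.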

[19] = Selectivity index, ratio of CC50 for human MT2 cells to IC50 for HIV1 3B infected in human MT2 cells; type: functional
Method in brief: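 IC50: MT-2 cells infected with HIV-1 IIIB (100 TCID50, 0.01 MOI) overnight with graded compound, then medium refreshed with compound; day-4 p24 measured by ELISA. […] Ratio is CC50/IC50.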

Structural capsid protein (Human immunodeficiency virus 1), sequence (Q76129 as listed by the source): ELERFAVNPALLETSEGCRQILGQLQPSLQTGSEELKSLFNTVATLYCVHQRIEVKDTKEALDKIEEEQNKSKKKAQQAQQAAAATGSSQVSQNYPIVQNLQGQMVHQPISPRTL

SMILES	IC50 [1] [µM]	CC50 (MT2) [µM]	further results
Cc1ccc2[nH]c(=O)c(CN(Cc3ccco3)C(=O)C(F)(F)F)cc2c1	> 27.5		
Cc1ccc2cc(CN(Cc3ccco3)C(=O)c3ccc(C(C)(C)C)cc3)c(=O)[nH]c2c1	> 14.6		
Cc1ccc2[nH]c(=O)c(CN(Cc3ccco3)C(=O)c3ccc(Cl)c(Cl)c3)cc2c1	9.2	70.7	
COc1ccc(C(=O)N(Cc2ccco2)Cc2cc3ccc(C)cc3[nH]c2=O)cc1	> 15		
c1cc(CN2CCCNCCNCCCNCC2)ccc1CN1CCCNCCNCCCNCC1			inhibition [2]: Active
Cc1ccc2cc(CN(Cc3ccco3)C(=O)c3cccc(F)c3)c(=O)[nH]c2c1	12.4	> 51.2	
Cc1ccc2[nH]c(=O)c(CN(Cc3ccco3)C(=O)c3ccc(C#N)cc3)cc2c1	> 25.2		
Cc1cc(=O)n2c3ccccc3n(C[C@H](O)CN3CCOCC3)c2c1C#N	30	> 34.1	
Cc1ccc2[nH]c(=O)c(CN(Cc3ccco3)C(=O)c3cc(Cl)c(O)c(Cl)c3)cc2c1	> 21.9		
Cc1ccc2[nH]c(=O)c(CN(CC3CCCO3)C(=O)c3ccc(Cl)cc3)cc2c1 (stereo not given)	> 38.9		
COc1ccc2[nH]c(=O)c(CN(Cc3ccco3)C(=O)c3ccc(Br)cc3)cc2c1	> 13		
Cc1ccc2[nH]c(=O)c(CN(Cc3cccs3)C(=O)C3CCCCC3)cc2c1	11.7	> 63.4	
Cc1ccc2[nH]c(=O)c(CN(Cc3cccs3)C(=O)c3ccccc3)cc2c1	> 12.9		
COc1ccc(C(=O)N(Cc2ccco2)Cc2cc3cc(C)ccc3[nH]c2=O)cn1	> 24.8		
Cc1ccc2[nH]c(=O)c(CN(Cc3ccco3)C(=O)c3ccc(Cl)cc3)cc2c1	1.06		IC50 [3]: 2.57 µM; IC50 [4]: 1.18 µM; IC50 [5]: 3.93 µM; IC50 [6]: 5.77 µM; IC50 [7]: 2.84 µM; IC50 [8]: 2.7 µM; IC50 [9]: 5.46 µM; IC50 [10]: 4.22 µM; IC50 [11]: 6.17 µM; inhibition [12]: Active; IC50 [13]: 2.43 µM; IC50 [14]: 4.18 µM; IC50 [15]: 2.88 µM; IC50 [16]: 1.64 µM; IC50 [17]: 6.07 µM; inhibition [18]: Dose-dependent effect; Selectivity Index [19]: >60
Cc1ccc2[nH]c(=O)c(CN(Cc3ccco3)C(=O)CN3CCN(C)CC3)cc2c1	> 24.5		

SMILES	IC50 [1] [µM]	CC50 (MT2) [µM]	further results
Cc1ccc2[nH]c(=O)c(CN(Cc3ccco3)C(=O)c3ccc(Cl)c(O)c3)cc2c1	> 23.6		
COc1ccc2nc(O)c(CN(Cc3ccco3)C(=O)c3ccccc3)cc2c1	> 25.7		
CCc1ccc2[nH]c(=O)c(CN(Cc3ccco3)C(=O)c3ccccc3)cc2c1	> 13.9		
Cc1ccc2[nH]c(=O)c(CN(Cc3ccco3)C(=O)c3ccccc3)cc2c1	9.28	> 67.1	
Cc1ccc2[nH]c(=O)c(CN(Cc3ccco3)C(=O)c3ccc(N(C)C)cc3)cc2c1	> 24.1		
Cc1ccc2[nH]c(=O)c(CN(Cc3ccco3)C(=O)c3ccc(O)c(Cl)c3)cc2c1	> 23.6		
Cc1ccc2[nH]c(=O)c(CN(Cc3ccc(Cl)cc3)C(=O)c3cn4cccc(C)c4n3)cc2c1	9.27	44.5	
Cc1ccc2cc(CN(Cc3ccco3)C(=O)c3ccccc3)c(=O)[nH]c2c1	> 16.8		
Cc1cccc2cc(CN(Cc3ccco3)C(=O)c3cccs3)c(O)nc12	> 16.5	> 66.1	
Cc1ccc2[nH]c(=O)c(CN(Cc3cccs3)C(=O)c3cccs3)cc2c1	11.8	> 64	
Cc1ccc2[nH]c(=O)c(CN(Cc3ccco3)C(=O)c3cccnc3)cc2c1	> 16.7		
Cc1ccc(C(=O)N(Cc2ccco2)Cc2cc3ccc(C)cc3[nH]c2=O)cc1	> 16.2		
CCc1ccc2[nH]c(=O)c(CN(Cc3ccco3)C(=O)c3cccs3)cc2c1	12.3	> 127	
Cc1ccc2[nH]c(=O)c(CN(Cc3ccco3)C(=O)c3ccc(S(N)(=O)=O)cc3)cc2c1	> 22.1		
Cc1ccc2[nH]c(=O)c(CN(Cc3ccco3)C(=O)c3cnn(C)c3)cc2c1	> 26.6		
Cc1ccc2[nH]c(=O)c(CN(Cc3ccco3)C(=O)c3ccc(F)cc3)cc2c1	> 25.6		

The remaining molecules from weak to strong by IC50 [1], led by results:

IC50 [1] [µM]	SMILES	CC50 (MT2) [µM]	further results
8.2	Cc1ccc2[nH]c(=O)c(CN(Cc3ccco3)C(=O)c3ccc(F)c(Cl)c3)cc2c1	> 23.5	
7.9	COc1ccc2[nH]c(=O)c(CN(Cc3cccs3)C(=O)c3cccc(C)c3)cc2c1	25	
7.87	COc1ccc2[nH]c(=O)c(CN(Cc3ccco3)C(=O)c3ccc(C)cc3)cc2c1	> 31	
7.25	Cc1cccc2cc(CN(Cc3ccco3)C(=O)c3ccccc3F)c(=O)[nH]c12	> 64	
7.1	Cc1ccc2[nH]c(=O)c(CN(Cc3ccco3)C(=O)c3ccc(Cl)c(N4CCCCC4)c3)cc2c1	> 20.4	
6.4	Cc1ccc(CN(Cc2cc3cc(C)ccc3[nH]c2=O)C(=O)c2ccco2)cc1	> 19.8	
6.1	COc1ccc2[nH]c(=O)c(CN(Cc3cccs3)C(=O)C3CCCCC3)cc2c1	> 48	
5.8	Cc1ccc2[nH]c(=O)c(CN(Cc3ccc4c(c3)OCO4)C(=O)c3ccccc3)cc2c1	> 117	
5	CCOc1ccc(C(=O)N(Cc2cccs2)Cc2cc3cc(C)ccc3[nH]c2=O)cc1	12.7	
4.7	Cc1ccc2[nH]c(=O)c(CN(Cc3ccco3)C(=O)c3ccc(F)c(F)c3)cc2c1	> 24.5	
4.23	Cc1ccccc1C(=O)N(Cc1ccco1)Cc1cc2cccc(C)c2[nH]c1=O	> 64.7	
4.02	Cc1cccc2cc(CN(Cc3ccco3)C(=O)c3ccccc3)c(=O)[nH]c12	> 67.1	
3.59	Cc1cccc2cc(CN(Cc3ccccc3)C(=O)c3cccc(Cl)c3)c(=O)[nH]c12	> 60	
3.09	Cc1ccc2[nH]c(=O)c(CN(Cc3ccccc3)C(=O)c3ccco3)cc2c1	> 67.1	
2.67	Cc1ccc(C(=O)N(Cc2ccco2)Cc2cc3cccc(C)c3[nH]c2=O)cc1	9.2	
2.16	Cc1ccc2[nH]c(=O)c(CN(Cc3ccco3)C(=O)c3ccc(Br)cc3)cc2c1	> 55.4	
